Experimental data: ChEMBL document CHEMBL4513216, “Probing the Open Global Health Chemical Diversity Library for Multistage-Active Starting Points for Next-Generation Antimalarials” (ACS Infect Dis, 2020)

Test: Toxicity liver stage against HepG2, at 10uM
Format: cell-based
Parameters: test concentration 10 uM, cell line HepG2-A16-CD81EGFP
Settings: human, HepG2-A16-CD81EGFP cells; read-out: INHIBITION
Outline: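 Uninfected HepG2-A16-CD81EGFP cells, 3 × 10^3 per well, 1536-well, plated on prespotted compound at 10 μM final, parasite-free screening media added to match infected plates; puromycin 10 μM positive, DMSO 0.5% negative; run in parallel with 48 h PbLuc assay at 37 °C, 5% CO2; viability by CellTiter-Glo luminescence, normalized to controls.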

SMILES | cytotoxicity at 10 µM
COC(=O)N1CCCC(NC(=O)NCc2csc(C)n2)C1 (configuration not stated) | 3.93%
O=C(c1ccccn1)N1C[C@@H]2OCC(=O)N(CC3CCCCC3)[C@@H]2C1 | -2.86%
CN1CCN(C(=O)c2ccc3c(c2)[nH]c(=O)n3C2CCCC2)CC1 | -42.2%
COc1cccc(CN2CCN(C(=O)CN3CCOCC3)CC2)n1 | -5.7%
CCc1nc(CN(C)C2CCN(CCc3ccccn3)C2)no1 (configuration not stated) | -0.168%
CCc1cc(N2CCC(n3cc(C(=O)NCC(C)C)nn3)CC2)ncn1 | 41.4%
c1cn2c(n1)CO[C@@H](CNCc1ccc3c(c1)OCO3)C2 | 2%
CCCn1cc(C(=O)NC(C(=O)O)c2ccccc2C(F)(F)F)c(C)n1 (configuration not stated) | -50.2%
Cc1nc(C(C)(C)C)sc1C(=O)NCCNc1ncccc1C#N | -15.8%
COc1ccc2c(C)nc(N3C[C@@H](C)O[C@@H](C)C3)nc2c1 | 6.77%
O=C(Cc1ccccc1)N1CCN(Cc2noc(C3CC3)n2)CC1 | 1.15%
O=C(C1CCCO1)N1CCc2onc(-c3ccc(Cl)cc3)c2C1 (configuration not stated) | -65.8%
Cc1nccc(N2CC[C@@H]3[C@@H](CCC(=O)N3CCc3ccccc3)C2)n1 | 2.19%
CC(=O)c1cc(CC(=O)NCc2ccc(F)cc2)cs1 | -18.7%
Cc1noc(C)c1C(=O)NCc1cc[nH]n1 | 9.31%
O=C(CN1CCCC1c1nc(-c2ccccn2)no1)N1CCNCC1 (configuration not stated) | 9.28%
CCC(C(=O)NCC1=CCN(C)CC1)c1ccccc1 (configuration not stated) | -7.66%
CNC(=O)C(NC(C)=O)c1ccc(F)c(F)c1 (configuration not stated) | -6.1%
CSCC1CCN(c2nc(N)ncc2C)CC1 | -5.2%
O=C(CN1C(=O)CCCc2sccc21)NC1CCc2nccn2C1 (configuration not stated) | 9.29%
CCN1CC2(CC1=O)CN(C(=O)NC)CCN(S(C)(=O)=O)C2 (configuration not stated) | -6.29%
Cc1ccc([C@]2(O)CC[C@H]3CN(Cc4ccccc4F)C[C@H]32)nc1 | -12.8%
Cc1cc(=O)n2nc(Oc3ccc(Cl)c(C)c3)sc2n1 | -19%

SMILES | cytotoxicity at 10 µM
CNC(=O)c1ccc(C2CN(C(=O)c3scnc3C)CCO2)nc1 (configuration not stated) | 19.7%
N#Cc1cccc(C(=O)N2CCN(c3ncccn3)CC2)c1 | -0.0581%
O=C(O)c1cc2n(n1)CCCN(C(=O)CCc1c[nH]c3ccccc13)C2 | 3.77%
O=C(CC1CCC2(CC1)CCN(Cc1cccnc1)CC2)N1CC=CC1 | -2.13%
Cc1ccc(CN2CCCC3(CCC(=O)N3)CC2)s1 (configuration not stated) | -5.84%
CCN(C(C)=O)c1nc(CN2CCN(c3nccs3)CC2)cs1 | -6.01%
Cc1cccc(CN2CCN(C(=O)c3cc(Cl)c[nH]c3=O)CC2)c1 | 1.47%
c1cncc(N2CCCn3nnc(CN4CCOCC4)c3C2)c1 | 2.46%
O=C1CCC2(CCC(NC3CCOCC3)CC2)N1Cc1ccccc1 (configuration not stated) | -0.0368%
Cc1cc(C)c(C#N)c(N2CCC(Cc3ccccc3)CC2)n1 | -11.8%
CC(=O)N1CCC2(CC1)COC(COCc1ccccn1)C2 (configuration not stated) | -114%
CN(C)C(=O)NCc1cc2n(n1)CCCN(CC1CCCNC1)C2 (configuration not stated) | -4.07%
CC(C)N1CCC(C(=O)N2CCN(c3cccc(C(=O)O)c3)CC2)CC1 | 6.4%
Cc1ccc(C2CCCCCN2CCCS(C)(=O)=O)o1 (configuration not stated) | -4.3%
COc1cc(Cl)ccc1C(=O)NCC(=O)Nc1nccs1 | 6.62%
Cc1nn(C)c(N(C)C)c1CNCc1ccccc1Cn1ccnc1 | -15.3%
CCc1cc(C(=O)N2CCC3(CCCN(CC4CC4)C3=O)C2)cs1 (configuration not stated) | -164%
CS(=O)(=O)NCc1nnc2n1CCN(CC1CC1)C2 | -0.285%
CN1CC(=O)N(c2cccc(F)c2)CC12CCN(CC1CC1)C2 (configuration not stated) | 2.26%
C[C@H](NC(=O)Cc1csc(-c2cccc(Cl)c2)n1)C(=O)O | 1.25%
Cc1cccnc1CNC(=O)NC(C)Cc1c(C)nn(C)c1C (configuration not stated) | 3.92%
Cc1cc(CN(CCO)c2ccccc2)on1 | -14.7%
O=C(c1ccc(-c2nc[nH]n2)cc1)N1CC[C@H](CO)[C@@H](O)C1 | 0.466%

SMILES | cytotoxicity at 10 µM
CN1CCC/C1=N\S(=O)(=O)c1ccc(NC(=O)Cc2cccs2)cc1 | -10.6%
CNCc1cn(C[C@H]2C[C@@H]3CCN2C[C@@H]3C(=O)NC2CCCCC2)nn1 | 1.73%
CN(C)Cc1csc(-c2nccn2CCc2cccnc2)c1 | -51.2%
CC1CN(C(=O)C2(c3ccc(F)cc3F)CCOCC2)CCO1 (configuration not stated) | -4.84%
CCN(CC1CCOC1)C(=O)c1cccnc1N1CCOCC1 (configuration not stated) | -10.8%
CN(C)c1ncccc1CN1CCOC(C(=O)Nc2ccccc2)C1 (configuration not stated) | -29.7%
O=S(=O)(Nc1cnn(C2CCOCC2)c1)c1ccc2c(c1)CCO2 | 5.42%
CN1C(=O)CCC12CCC(NCc1ccsc1)CC2 (configuration not stated) | 3.56%
Cc1nnc(NC(=O)N2CCCCC2CCO)s1 (configuration not stated) | -43.2%
Cc1cccc(OCCNC(=O)C(C)S(=O)(=O)c2ccccn2)c1 (configuration not stated) | 5.76%
COc1ncccc1NC(=O)NC1CCCN(c2ncccn2)C1 (configuration not stated) | -28.8%
CCc1ocnc1C(=O)N1CCOCC1CC(=O)c1ccccc1 (configuration not stated) | 5.92%
O=C(CCCOc1ccccc1Cl)N1CCCC(n2cncn2)C1 (configuration not stated) | -0.0868%
O=C(NCC1CCS(=O)(=O)C1)c1ccco1 (configuration not stated) | -7%
CCOCCN1CCN(CC(O)c2ccc(OC)cc2)CC1 (configuration not stated) | -2.28%
CCc1ccc(CNC(=O)CCNc2ncccn2)s1 | 3.73%
O=C(NCc1ccco1)[C@@H]1CCO[C@@H]2CCN(c3ncccn3)C[C@H]21 | -77.6%
O=C(c1nn[nH]c1Nc1ccc(Cl)cc1)N1CCCCCC1 | 34.5%
CN(Cc1ccco1)C(=O)C1CCCc2ccccc21 (configuration not stated) | 3.68%
Cc1cc(C(=O)N2CCc3nnc(N(C)C)cc3C2)c(C)n1C1CC1 | 1.56%
CC(C)CCN1C2(CCN(c3ncccn3)C2)c2ccccc2S1(=O)=O (configuration not stated) | 1.35%
Cc1c(F)cccc1S(=O)(=O)NC(C)(C)CN | 0.926%
CN(C)c1cc(N(C)Cc2cc(C(C)(C)C)n[nH]2)ncn1 | -0.629%

SMILES | cytotoxicity at 10 µM
O=C(c1ccco1)N1CC[C@@H](N2CCOCC2)[C@@H]1Cc1ccccc1 | -77%
CCCNC(=O)CN(C)C1CCN(c2ccc(Cl)cc2)CC1 | 1.41%
CCN(CC)CCn1ccnc1-c1cccc(C#N)c1 | -5%
c1ccc(Cc2noc(CNC3CCc4ncnn4C3)n2)cc1 (configuration not stated) | -5.99%
O=C(c1cscn1)N1CCC2(CCCN(CCOc3ccccc3)C2)C1 (configuration not stated) | 1.38%
Cc1ccc(CNC(=O)c2cc(Cn3ccnc3C(C)C)[nH]n2)o1 | 3.42%
CC(=O)c1cccc(NC(=O)Cn2cc(-c3ccccc3)ncc2=O)c1 | -2.45%
CC(=O)N1CCC(Cc2ccc(-c3ccnn3C)nc2)CC1 | 2.74%
COc1ccc(C[C@H]2CN(c3cc(OC)ncn3)CC[C@@H]2OC)cc1 | 50%
CSCC(C)CNC(=O)N1CCSC(C)(C)C1 (configuration not stated) | 0.873%
CCCNC(=O)C1CCCN(Cc2ccc(-n3cncn3)c(C)c2)C1 (configuration not stated) | 8.28%
CN(C)Cc1nnc(C2CCCN(c3ncccc3F)C2)n1C (configuration not stated) | 7.36%
CCN(CC)C1CCN(c2ncnc3c2CCN(C(=O)C2CC2)C3)C1 (configuration not stated) | 1.52%
CN(C)CC(=O)N1CCOC2(CCCN(c3ncccc3F)C2)C1 (configuration not stated) | -9.84%
CN(C)S(=O)(=O)N1CCCC1CC(=O)c1cccs1 (configuration not stated) | -9.44%
CN(Cc1nc2ccccc2s1)C1CCCN(c2cccnn2)C1 (configuration not stated) | 5.15%
Cc1ccccc1-c1noc(CN2CCC(c3ccn[nH]3)CC2)n1 | 1.98%
CN1CCN(Cc2cccc(NCc3cc[nH]n3)c2)CC1 | 11.2%
COC(=O)C(C)CN(C)S(=O)(=O)c1c(Br)cc2[nH]c(=O)oc2c1Cl (configuration not stated) | 8.73%
CN(C)c1cccc(C(=O)Nc2cnn(CC(N)=O)c2)c1 | 3.63%
CC(C)Cn1ncc(C(=O)NS(=O)(=O)c2ccccc2)c1C1CC1 | 2.35%
CC(Cn1cnc2cn(C)nc2c1=O)Oc1cccnc1 (configuration not stated) | -11.7%
COc1ccc(CN2C[C@H]3CN(Cc4ccncc4)C(=O)[C@H]3C2)cc1 | 4.35%

SMILES | cytotoxicity at 10 µM
CCCN1CCN(C(=O)Nc2ccccc2Cl)[C@H]2CS(=O)(=O)C[C@H]21 | 1.54%
COCCN1CCC(CNC(=O)c2cc(Cl)c[nH]2)CC1 | 5.2%
COc1ccc(Cl)cc1CC(=O)N1CCN(CC(C)O)CC1 (configuration not stated) | -17.1%
CC(C)c1cc(NC(=O)c2ccncc2)[nH]n1 | -0.396%
Cc1cccc(NC(=O)C2(n3cnnn3)CCCCC2)n1 | -1.05%
Cc1cc(NCC2CC(=O)Nc3ccccc32)nc(C)n1 (configuration not stated) | 0.344%
CC1CN(C(=O)NCCNc2cnccn2)CCO1 (configuration not stated) | 5.31%
Cn1cc(N2CCC3(CCN(Cc4nccs4)C3)C2=O)cn1 (configuration not stated) | 3.76%
Cc1ccccc1SCC(=O)NC1CCC(n2cnnc2)CC1 (configuration not stated) | -48%
C=C(C)COc1cccc(CNCCc2c[nH]cn2)c1 | 8.95%
CNC(=O)CN(C)C(=O)Cc1csc(C(C)C)n1 | -5.07%
COc1ccc2nnc(CCC(=O)Nc3nc4c(s3)CCC4)n2n1 | -4.8%
O=C(CN1CCCC1Cn1cccn1)NC1CCN(C2CC2)CC1 (configuration not stated) | 5.77%
Cc1nccn1CCN(C)C(=O)C1CCN(C(=O)C2CCCC2)CC1 | -4.06%
Cc1noc(C2CCC3(CCN(C(=O)C4CCOCC4)CC3)O2)n1 (configuration not stated) | 7.16%
Cn1nnc2c1C(COCc1ccccn1)CN(Cc1ccoc1)C2 (configuration not stated) | 5.94%
NC(=O)C1CCCN1C1CCN(C(=O)c2ccc3c(c2)OCO3)CC1 (configuration not stated) | 1.59%
CCn1cnnc1CNC(=O)N1CCC(C(=O)NC)CC1 | 2.65%
Cc1nc(C)c(C)c(NCCSc2ccccn2)n1 | -4.23%
CCN(CC)C(=O)CN1CCc2nc(C3CCNCC3)nc(NC)c2C1 | -5.46%
